Source: ChEMBL document CHEMBL3272023, “Metabolic formation and synthesis of 1-(3-chlorophenyl)-2(4-hydroxyphenyl)-1-methyl-2(2 pyridine)ethanol. A potential hypocholesteremic agent” (J Med Chem, 1976)

What was measured:
Settings in all cases: in vivo
[1] = Drug excretion in Sprague-Dawley rat assessed as radioactivity in urine at 1.71 uCi, ip measured on day 1; type: ADME, organism-based
Method in brief: (§1)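 Three male rats (250 ± 10 g), each in its own metabolic cage with diet and water ad libitum, given 40 mg/kg ³H-labelled drug (1.71 µCi) ip as 1 ml aqueous 0.26% Tween 80 suspension. Urine and feces collected at 11 h, then daily for 13 days. Feces air-dried, powdered, oxidized and counted. Tissues assayed after sacrifice on day 14.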

[2] = Drug excretion in Sprague-Dawley rat assessed as total radioactivity in feces at 1.71 uCi, ip; type: ADME; method in brief: as §1
[3] = Retardation factor of the compound in Sprague-Dawley rat urine at 15.6 uCi, ip using hexane-chloroform-acetic acid at 6:3:1 ratio TLC system I; type: physicochemical, organism-based
Method in brief: (§2)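 Urine from two rats (250 g) given 300 mg/kg (15.6 µCi) ip was examined by TLC, directly and before/after enzymatic hydrolysis (pH 5.8, 37°, 72 h). Standards were located by fluorescence quenching. Radioactivity was measured by scintillation counting of 0.5-cm silica gel strips scraped from the plates.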

[4] = Drug metabolism in Sprague-Dawley rat urine at 15.6 uCi, ip using hexane-chloroform-acetic acid at 6:3:1 ratio TLC system I; type: ADME, organism-based; method in brief: as §2
[5] = Drug metabolism in Sprague-Dawley rat urine assessed as hydroxylated 2-benzylpyridine at 15.6 uCi, ip by gas chromatography-mass spectrometry; type: ADME, organism-based
Method in brief: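 Two rats (250 g) dosed ip at 300 mg/kg (15.6 µCi). Urine hydrolysed at pH 5.8, 37°, 72 h with Helix pomatia glucuronidase/arylsulfatase or bovine liver β-glucuronidase. Preparative TLC in system II; the radioactive band at Rf 0.6 extracted into Et2O and silylated (bis(trimethylsilyl)acetamide/triethylamine). GLC on 3% SE-30, fractions counted, radioactive peak sent to MS.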

[6] = Drug metabolism in Sprague-Dawley rat urine at 15.6 uCi, ip using benzene-methanol at 8:2 ratio TLC system II; type: ADME, organism-based; method in brief: as §2
[7] = Drug excretion in Sprague-Dawley rat assessed as radioactivity in urine at 1.71 uCi, ip measured on day 7; type: ADME, organism-based; method in brief: as §1
[8] = Drug excretion in Sprague-Dawley rat assessed as radioactivity in feces at 1.71 uCi, ip measured on day 13; type: ADME, organism-based; method in brief: as §1
[9] = Drug metabolism in Sprague-Dawley rat urine at 15.6 uCi, ip using Et2O TLC system; type: ADME, organism-based; method in brief: as §2
[10] = Drug excretion in Sprague-Dawley rat assessed as radioactivity in feces at 1.71 uCi, ip measured on day 1

Drug excretion [1]: 5% | Drug excretion [2]: 25% | Rf [3]: 0.56 | Drug metabolism [4]: metabolite_notdetected | Drug metabolism [5]: metabolite_detected | Drug metabolism [6]: metabolite_detected | Drug excretion [7]: < 1% | Drug excretion [8]: < 1% | Drug metabolism [9]: metabolite_detected | Drug excretion [10]: 7%
Compound: CC(O)(c1cccc(Cl)c1)C(c1ccccc1)c1ccccn1 (stereo not given)
